Laboratory results: ChEMBL document CHEMBL5154918, “Synthesis and Biological Characterization of a Series of 2-Sulfonamidebenzamides as Allosteric Modulators of MrgX1” (ACS Med Chem Lett, 2022)
pEC50: −log10 of the molar value.

Experiments:
[1] = target: T1, Mas-related G-protein coupled receptor member X1 (Homo sapiens, UniProt Q96LB2); test: Positive allosteric modulator activity at human MRGPRX1 expressed in HEK293 cells assessed as maximal efficacy at 5 uM in presence of BAM8-22 by Fluo4-dye based FLIPR assay relative to control; format: cell-based
T1 sequence (Q96LB2 whole entry): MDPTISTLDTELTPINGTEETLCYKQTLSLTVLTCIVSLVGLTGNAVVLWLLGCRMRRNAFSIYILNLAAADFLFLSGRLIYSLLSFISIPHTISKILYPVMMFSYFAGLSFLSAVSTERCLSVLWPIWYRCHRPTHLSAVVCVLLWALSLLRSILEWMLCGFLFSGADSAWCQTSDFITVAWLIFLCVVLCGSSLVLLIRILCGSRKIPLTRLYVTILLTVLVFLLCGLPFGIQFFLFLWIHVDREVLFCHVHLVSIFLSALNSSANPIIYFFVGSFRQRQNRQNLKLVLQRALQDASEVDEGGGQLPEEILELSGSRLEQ

[2] = target: T1, Mas-related G-protein coupled receptor member X1; test: Positive allosteric modulator activity at human MRGPRX1 expressed in HEK293 cells in presence of BAM8-22 by Fluo4-dye based FLIPR assay; format: cell-based
Summary of the method: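 HEK293 cells expressing MrgX1. Compounds tested in the presence of 10 nM BAM8-22. Emax normalized to control compound ML382; mean ± SEM of n = 2 experiments.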

[3] = Microsomal stability in human liver microsomes assessed as intrinsic clearance; format: ADME, Microsome; conditions: read-out: CLH
Summary of the method: (§1)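 Intrinsic clearance measured in human and mouse liver microsomes. Hepatic clearance predicted from it with the well-stirred organ CL model, binding terms excluded.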

[4] = Microsomal stability in mouse liver microsomes assessed as intrinsic clearance; format: ADME, Microsome; conditions: read-out: CLH; summary of the method: as §1
[5] = Plasma protein binding in human assessed as unbound fraction; format: ADME, cell-free; conditions: read-out: PPB
Summary of the method: (§2)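 Equilibrium dialysis in human and mouse plasma; results expressed as […] fraction unbound.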

[6] = Plasma protein binding in mouse assessed as unbound fraction; format: ADME, cell-free; conditions: read-out: PPB; summary of the method: as §2
[7] = filed as positive allosteric modulator

SMILES	Emax [1] [%]	Emax [1, 7] [%]	pEC50 [2]	CLint scaled [3] [mL/min/kg]	CLint scaled [4] [mL/min/kg]	fraction unbound [5]	fraction unbound [6]
CCOc1ccccc1Nc1nn(S(=O)(=O)C2CC2)c2cccnc12	1.9	–	–	–	–	–	–
CCOc1cccnc1NC(=O)c1ccccc1NS(=O)(=O)C1CC1	1.6	–	–	–	–	–	–
CCS(=O)(=O)Nc1ccc(Cl)cc1C(=O)Nc1ccccc1OCC(F)(F)F	–	89.5	6.44	–	–	–	–
CCS(=O)(=O)Nc1ccc(F)cc1C(=O)Nc1ccccc1OCC(F)(F)F	–	100	6.36	–	–	–	–
Cc1cc2cccc(NC(=O)c3ccccc3NS(=O)(=O)C3CC3)c2o1	–	66.3	5.98	74.9	1460	< 0.003	0.026
CCOc1ccccc1NC(=O)c1ccncc1NS(=O)(=O)C1CC1	12.1	–	–	–	–	–	–
CCOc1ccccc1NC(=O)c1cc(Cl)ccc1NS(=O)(=O)C1CC1	–	110	7.27	130	1470	0.001	0.001
O=C(Nc1ccc2c(c1)OCCO2)c1ccccc1NS(=O)(=O)C1CC1	2.1	–	–	–	–	–	–
CCOc1ccccc1CNC(=O)c1ccccc1NS(=O)(=O)C1CC1	12.7	–	–	–	–	–	–
O=C(Nc1ccccc1OCC(F)(F)F)c1ccc(F)cc1NS(=O)(=O)C1CC1	29.1	–	–	–	–	–	–
CCOc1ccccc1-c1nnc(-c2ccccc2NS(=O)(=O)C2CC2)[nH]1	7.5	–	–	–	–	–	–
CCCOc1ccccc1NC(=O)c1ccccc1NS(=O)(=O)C1CC1	–	80.8	6.30	116	4890	< 0.003	0.015
O=C(Nc1ccccc1OCC(F)(F)F)c1ccccc1NS(=O)(=O)C1CC1	–	95	6.30	40.2	979	0.004	0.022
O=C(c1ccccc1NS(=O)(=O)C1CC1)N1CCCc2ccccc21	6.8	–	–	–	–	–	–
CCOc1cccc2nc(-c3ccccc3NS(=O)(=O)C3CC3)[nH]c12	23.8	–	–	–	–	–	–
CCOc1ccccc1NC(=O)c1ncccc1NS(=O)(=O)C1CC1	0.1	–	–	–	–	–	–
CCOc1cc(F)ccc1NC(=O)c1ccccc1NS(=O)(=O)C1CC1	-10.5	–	–	–	–	–	–
O=C(Nc1cccc2c1OC(F)(F)O2)c1ccccc1NS(=O)(=O)C1CC1	14.6	–	–	–	–	–	–
CCOc1ccccc1NC(=O)c1ccc(C)cc1NS(=O)(=O)C1CC1	3.2	–	–	–	–	–	–
CCOc1ccc(F)cc1NC(=O)c1cc(Cl)ccc1NS(=O)(=O)C1CC1	–	104	7.26	138	> 2400	0.001	0.003
CCOc1ccccc1NC(=O)c1cc(F)ccc1NS(=O)(=O)C1CC1	–	102	6.76	45.4	383	0.004	0.041
CCOc1ccccc1NC(=O)c1cccc(NS(=O)(=O)C2CC2)c1	-44.4	–	–	–	–	–	–
CCOc1ccc(F)cc1NC(=O)c1ccccc1NS(=O)(=O)CC	–	74	6.55	–	–	–	–
COCCOc1ccccc1NC(=O)c1ccccc1NS(=O)(=O)C1CC1	20.7	–	–	–	–	–	–
CCOc1ccc(F)cc1NC(=O)c1cc(Cl)ccc1NS(=O)(=O)CC	–	118	6.69	–	–	–	–
O=C(Nc1cccc2c1OCCC2)c1ccccc1NS(=O)(=O)C1CC1	27	–	–	–	–	–	–
CCOc1ccc(F)cc1NC(=O)c1cc(C)ccc1NS(=O)(=O)CC	–	128	7.10	69.3	1000	0.003	0.014
O=C(Nc1cccc2occc12)c1ccccc1NS(=O)(=O)C1CC1	–	53.4	4.85	–	–	–	–
O=C(Nc1cccc2c1OCCO2)c1ccccc1NS(=O)(=O)C1CC1	37.9	–	5.05	–	–	–	–
CCOc1ccccc1NC(=O)c1ccccc1NS(=O)(=O)C1CC1	–	100	6.91	61.9	1060	0.004	0.017
